From ChEMBL document CHEMBL1124747, “Properties of the nucleic acid photoaffinity labeling agent 3-azidoamsacrine” (J Med Chem, 1990)

What was measured:
[1] = Half-life was evaluated in water in the absence of light; type: ADME
[2] = Ability to block cleavage of AG/CT site in AluI enzyme with the light activated test compound, DNA ratio 1(no. of sites=16); += light activation
In short: (§1)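 pBR322 plasmid mixed with drug at 0.015, 0.12 or 0.48 mM (drug:DNA 1:8, 1:1 or 4:1), equilibrated on ice 30 min in the dark in 5 mM potassium phosphate pH 5.5, then irradiated 1 h with a medium-pressure Hg lamp (<340 nm filtered); dark set kept as control. Digested overnight with 10× excess enzyme plus DTT; fragments resolved on 1.2% agarose in TBE.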

[3] = Ability to block cleavage of AG/CT site in AluI enzyme with the light activated test compound, DNA ratio 1:8(no. of sites=16); += light activation; in short: as §1
[4] = Ability to block cleavage of AG/CT site in AluI enzyme with the light activated test compound, DNA ratio 4(no. of sites=16); += light activation; in short: as §1
[5] = Ability to block cleavage of TTT/AAA site in DraI enzyme with the light activated test compound/DNA ratio 1:8(no. of sites=3); += light activation; in short: as §1
[6] = Ability to block cleavage of TTT/AAA site in DraI enzyme with the light activated test compound/DNA ratio 4(no. of sites=3); += light activation; in short: as §1
[7] = Ability to block cleavage of TTT/AAA site in DraI enzyme with the light activated test compound/DNA ratio 1(no. of sites=3); += light activation; in short: as §1
[8] = Ability to block cleavage of GG/CC site in HaeIII enzyme with the light activated test compound/DNA ratio 1(no. of sites=22); += light activation; in short: as §1
[9] = Ability to block cleavage of GG/CC site in HaeIII enzyme with the light activated test compound/DNA ratio 1:8(no. of sites=22); += light activation; in short: as §1
[10] = Ability to block cleavage of GG/CC site in HaeIII enzyme with the light activated test compound/DNA ratio 4(no. of sites=22); += light activation; in short: as §1
[11] = Ability to block cleavage of G/ANTC site in Hinf1 enzyme with the light activated test compound/DNA ratio 1(no. of sites=10); += light activation; in short: as §1
[12] = Ability to block cleavage of G/ANTC site in Hinf1 enzyme with the light activated test compound/DNA ratio 1:8(no. of sites=10); += light activation; in short: as §1
[13] = Ability to block cleavage of G/ANTC site in Hinf1 enzyme with the light activated test compound/DNA ratio 4(no. of sites=10); += light activation; in short: as §1
[14] = Ability to block cleavage of C/CGG site in HpaII enzyme with the light activated test compound/DNA ratio 1(no. of sites=26); += light activation; in short: as §1
[15] = Ability to block cleavage of C/CGG site in HpaII enzyme with the light activated test compound/DNA ratio 1:8(no. of sites=26); += light activation; in short: as §1
[16] = Ability to block cleavage of C/CGG site in HpaII enzyme with the light activated test compound/DNA ratio 4(no. of sites=26); += light activation; in short: as §1
[17] = Induction frequency for L5178Y cells was evaluated at dose 0.005 mg/mL in dark-I condition (expt-I); type: functional, Mus musculus
In short: (§2)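 L5178Y suspension cells (3 × 10^6/mL, 5% CO2, 37 °C, shaking) exposed 20 h without activating enzyme; light arm irradiated 6.5 min (Hg lamp, <340 nm filtered). Cells washed, grown 24 h more and kept at 3 × 10^5/mL. Viability from 200 cells in soft agar; TFT (0.1 mg/mL) resistant colonies from 10^6 cells in triplicate dishes, counted at 10 days.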

[18] = Relative mutation induction for L5178Y cells was evaluated at dose 0.005 mg/mL in dark condition (expt-II); type: functional, Mus musculus; in short: as §2
[19] = Relative mutation induction for L5178Y cells was evaluated at dose 0.005 mg/mL in light condition (expt-II); type: functional, Mus musculus; in short: as §2
[20] = Relative toxicity against mammalian L5178Y cells at dose 0.005 mg/mL in dark condition (expt-II); type: functional, Mus musculus
In short: (§3)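 L5178Y mouse cells in suspension, 3 × 10^6 cells/mL, were exposed for 20 h at 37 °C in a shaker at 150 rpm under 5% CO2, without an activating enzyme. Light arms were irradiated for 6.5 min with a medium-pressure Hg lamp filtered to remove light below 340 nm; dark arms were not. Toxicity was taken as the Coulter-counted density of treated cells versus solvent control.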

[21] = Relative toxicity against mammalian L5178Y cells at dose 0.005 mg/mL in light condition (expt-II); type: functional, Mus musculus; in short: as §3
[22] = Viability of L5178Y cells was evaluated at dose 0.005 mg/mL in dark condition (expt-II); type: functional, Mus musculus
In short: (§4)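 L5178Y cells were exposed for 20 h at 3 × 10^6 cells/mL. Light arms then received 6.5 min of Hg-lamp irradiation filtered to remove light below 340 nm. Cells were washed twice in Fischer's medium, grown a further 24 h and held at 3 × 10^5 cells/mL. For viability, 200 cells were plated in soft-agar cloning medium in triplicate dishes, and colonies were counted by an automated counter after 10 days.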

[23] = Viability of L5178Y cells was evaluated at dose 0.005 mg/mL in light condition (expt-II); type: functional, Mus musculus; in short: as §4
[24] = Mutation frequency for L5178Y cells was evaluated at dose 0.005 mg/mL in dark-I condition (expt-I); type: functional, Mus musculus; in short: as §2
[25] = Mutation frequency for L5178Y cells was evaluated at dose 0.005 mg/mL in light-I condition (expt-I); type: functional, Mus musculus; in short: as §2
[26] = Mutation frequency for L5178Y cells was evaluated at dose 0.008 mg/mL in dark-II condition (expt-I); type: functional, Mus musculus; in short: as §2
[27] = Relative mutation induction for L5178Y cells was evaluated at dose 0.005 mg/mL in dark-I condition (expt-I); type: functional, Mus musculus; in short: as §2
[28] = Relative mutation induction for L5178Y cells was evaluated at dose 0.005 mg/mL in light-I condition (expt-I); type: functional, Mus musculus; in short: as §2
[29] = Relative mutation induction for L5178Y cells was evaluated at dose 0.008 mg/mL in dark-II condition (expt-I); type: functional, Mus musculus
[30] = Relative toxicity against mammalian L5178Y cells at dose 0.005 mg/mL in dark-1 condition (expt-I); type: functional, Mus musculus; in short: as §3
[31] = Relative toxicity against mammalian L5178Y cells at dose 0.005 mg/mL in light-1 condition (expt-I); type: functional, Mus musculus; in short: as §3
[32] = Relative toxicity against mammalian L5178Y cells at dose 0.008 mg/mL in light-2 condition (expt-I); type: functional, Mus musculus; in short: as §3
[33] = Viability of L5178Y cells was evaluated at dose 0.005 mg/mL in dark-I condition (expt-I); type: functional, Mus musculus; in short: as §4
[34] = Viability of L5178Y cells was evaluated at dose 0.005 mg/mL in light-I condition (expt-I); type: functional, Mus musculus; in short: as §4
[35] = Viability of L5178Y cells was evaluated at dose 0.008 mg/mL in dark-II condition (expt-I); type: functional, Mus musculus; in short: as §4
[36] = Viability of L5178Y cells was evaluated at dose 0.008 mg/mL in light-II condition (expt-I); type: functional, Mus musculus; in short: as §4
[37] = Induction frequency for L5178Y cells was evaluated at dose 0.005 mg/mL in dark condition (expt-II); type: functional, Mus musculus; in short: as §2
[38] = Induction frequency for L5178Y cells was evaluated at dose 0.005 mg/mL in light condition (expt-II); type: functional, Mus musculus; in short: as §2
[39] = Mean value of mutation induction for L5178Y cells was evaluated at dose 0.005 mg/mL in dark condition (expt-II); type: functional, Mus musculus
In short: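 L5178Y cells in suspension culture, gassed with 5% CO2 in air, shaken at 150 rpm, 37 °C. Cells at 3 × 10^6/mL were dosed for 20 h, unirradiated and without activating enzyme, then washed twice in Fop and grown 24 h more. TFT-resistant mutants came from 10^6 cells plated in three dishes of cloning medium with 0.1 mg/mL TFT, colonies counted at 10 days; frequency expressed ×10^6.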

[40] = Mean value of mutation induction for L5178Y cells was evaluated at dose 0.005 mg/mL in light condition (expt-II); type: functional, Mus musculus; in short: as §2
[41] = Mutation frequency for L5178Y cells was evaluated at dose 0.005 mg/mL in dark condition (expt-II); type: functional, Mus musculus; in short: as §2
[42] = Mutation frequency for L5178Y cells was evaluated at dose 0.005 mg/mL in light condition (expt-II); type: functional, Mus musculus; in short: as §2
[43] = Induction frequency for L5178Y cells was evaluated at dose 0.005 mg/mL in light-I condition (expt-I); type: functional, Mus musculus; in short: as §2
[44] = Induction frequency for L5178Y cells was evaluated at dose 0.008 mg/mL in dark-II condition (expt-I); type: functional, Mus musculus; in short: as §2
[45] = Mean value of mutation induction for L5178Y cells was evaluated at dose 0.005 mg/mL in dark-I condition (expt-I); type: functional, Mus musculus; in short: as §2
[46] = Mean value of mutation induction for L5178Y cells was evaluated at dose 0.005 mg/mL in light-I condition (expt-I); type: functional, Mus musculus; in short: as §2
[47] = Mean value of mutation induction for L5178Y cells was evaluated at dose 0.008 mg/mL in dark-II condition (expt-I); type: functional, Mus musculus; in short: as §2
[48] = Mean value of mutation induction for L5178Y cells was evaluated at dose 0.008 mg/mL in light-II condition (expt-I); type: functional, Mus musculus; in short: as §2
[49] = Ability to block cleavage of GCC/GGC site in NaeI enzyme with the light activated test compound/DNA ratio 1(no. of sites=4); += light activation; in short: as §1
[50] = Ability to block cleavage of GCC/GGC site in NaeI enzyme with the light activated test compound/DNA ratio 1:8(no. of sites=4); += light activation; in short: as §1
[51] = Ability to block cleavage of GCC/GGC site in NaeI enzyme with the light activated test compound/DNA ratio 4(no. of sites=4); += light activation; in short: as §1
[52] = Ability to block cleavage of […] site in NciI enzyme with the light activated test compound/DNA ratio 1(no. of sites=10); += light activation; in short: as §1
[53] = Ability to block cleavage of […] site in NciI enzyme with the light activated test compound/DNA ratio 1:8(no. of sites=10); += light activation; in short: as §1
[54] = Ability to block cleavage of […] site in NciI enzyme with the light activated test compound/DNA ratio 4(no. of sites=10); += light activation; in short: as §1
[55] = Ability to block cleavage of G/GNCC site in Restriction endonuclease Sau961 with the light activated test compound/DNA ratio 1(no. of sites=15); += light activation; in short: as §1
[56] = Ability to block cleavage of G/GNCC site in Restriction endonuclease Sau961 with the light activated test compound/DNA ratio 4(no. of sites=15); += light activation; in short: as §1
[57] = Ability to block cleavage of G/GNCC site in Restriction endonuclease Sau961 with the light activated test compound/DNA ratio 1:8(no. of sites=15); += light activation; in short: as §1
[58] = Half-life was evaluated in water in the presence of light; type: ADME
[59] = Relative toxicity against mammalian L5178Y cells at dose 0.008 mg/mL in dark-2 condition (expt-I); type: functional, Mus musculus; conditions: in the assay text read “0.008 µg/mL” for “0.008 mg/mL”; in short: as §3

SMILES: COc1cc(NS(C)(=O)=O)ccc1Nc1c2ccccc2nc2cc(N=[N+]=[N-])ccc12.Cl
- half-life [1]: > 14 days
- Blockage activity [2]: Light activation
- Blockage activity [3]: Light activation
- Blockage activity [4]: Light activation
- Blockage activity [5]: Light activation
- Blockage activity [6]: Light activation
- Blockage activity [7]: Light activation
- Blockage activity [8]: Light activation
- Blockage activity [9]: Light activation
- Blockage activity [10]: Light activation
- Blockage activity [11]: Light activation
- Blockage activity [12]: Light activation
- Blockage activity [13]: Light activation
- Blockage activity [14]: Light activation
- Blockage activity [15]: Light activation
- Blockage activity [16]: Light activation
- Induced frequency [17]: 319
- Relative activity [18]: 124
- Relative activity [19]: 28
- Relative toxicity [20]: 65
- Relative toxicity [21]: 65
- Viability [22]: 37.7
- Viability [23]: 35.7
- Mutation frequency [24]: 427 10e6 F
- Mutation frequency [25]: 434 10e6 F
- Mutation frequency [26]: 565 10e6 F
- Relative activity [27]: 53
- Relative activity [28]: 30
- Relative activity [29]: 23
- Relative toxicity [30]: 69
- Relative toxicity [31]: 69
- Relative toxicity [32]: 55
- Viability [33]: 66.7
- Viability [34]: 57
- Viability [35]: 22.3
- Viability [36]: 0
- Induced frequency [37]: 366
- Induced frequency [38]: 411
- Mean value [39]: 95
- Mean value [40]: 114.3
- Mutation frequency [41]: 504 10e6 F
- Mutation frequency [42]: 640 10e6 F
- Induced frequency [43]: 280
- Induced frequency [44]: 457
- Mean value [45]: 99.7
- Mean value [46]: 123.7
- Mean value [47]: 63
- Mean value [48]: 0
- Blockage activity [49]: Light activation
- Blockage activity [50]: Light activation
- Blockage activity [51]: Light activation
- Blockage activity [52]: Light activation
- Blockage activity [53]: Light activation
- Blockage activity [54]: Light activation
- Blockage activity [55]: Light activation
- Blockage activity [56]: Light activation
- Blockage activity [57]: Light activation
- half-life [58]: 2.02 min
- Relative toxicity [59]: 55
